Test results: ChEMBL document CHEMBL4477159, “Anti-inflammatory Actions of (+)-3'α-Angeloxy-4'-keto-3',4'-dihydroseselin (Pd-Ib) against Dextran Sulfate Sodium-Induced Colitis in C57BL/6 Mice” (J Nat Prod, 2016)
Calls of active or inactive are those of the source. No cut-off for these calls is given here.

Columns and labels:
Mus musculus [1] = experiment: Antiinflammatory activity in DSS-induced C57BL/6 mouse acute colitis model assessed as reduction in loss of body weight at 120 mg/kg administered by oral gavage after 9 days of induction; assay type: functional, organism-based
Method in brief: (§1)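 Colitis induced in C57BL/6 mice with 2.0% (w/v) DSS in drinking water for 5 days; controls got distilled water. Saline vehicle, Pd-Ib (30, 60 or 120 mg/kg/day) or SASP (300 mg/kg/day) given by gavage through day 12. Weight, stool consistency and bleeding monitored daily. DAI combines weight-loss, stool and bleeding scores. On day 13, colon measured from ileo-cecal junction to anal verge. n = 8, mean ± SD.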

Mus musculus [2] = experiment: Antiinflammatory activity in DSS-induced C57BL/6 mouse acute colitis model assessed as reduction in loss of body weight at 30 to 60 mg/kg administered by oral gavage after 9 days of induction; assay type: functional, organism-based; method in brief: as §1
Mus musculus [3] = experiment: Antiinflammatory activity in DSS-induced C57BL/6 mouse acute colitis model assessed as lowering of disease activity index at 120 mg/kg administered by oral gavage from day 5 to day 12 measured on day 13 relative to DSS-treated control; assay type: functional, organism-based; method in brief: as §1
Mus musculus [4] = experiment: Antiinflammatory activity in DSS-induced C57BL/6 mouse acute colitis model assessed as attenuation of shortening of colon length at 60 to 120 mg/kg administered by oral gavage from day 5 to day 12 measured on day 13; assay type: functional, organism-based; method in brief: as §1
Mus musculus [5] = experiment: Antiinflammatory activity in DSS-induced C57BL/6 mouse acute colitis model assessed as protection against mucosal injury at 120 mg/kg administered by oral gavage from day 5 to day 12 measured on day 13 by hematoxylin/eosin staining-based microscopic analysis; assay type: functional, organism-based
Method in brief: (§2)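 DSS colitis (2% w/v, 5 days) with daily gavage of saline, Pd-Ib (30–120 mg/kg) or SASP (300 mg/kg) through day 12; sacrifice day 13. Colons rinsed in ice-cold PBS, fixed overnight in 4% paraformaldehyde, paraffin-embedded. 5 μm sections H&E stained and graded on a 0–10 histological scale. n = 8, mean ± SD.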

Mus musculus [6] = experiment: Antiinflammatory activity in DSS-induced C57BL/6 mouse acute colitis model assessed as lowering of histological score at 30 to 120 mg/kg administered by oral gavage from day 5 to day 12 measured on day 13 by hematoxylin/eosin staining-based microscopic analysis; assay type: functional, organism-based; method in brief: as §2
Mus musculus [7] = experiment: Antiinflammatory activity in DSS-induced C57BL/6 mouse acute colitis model assessed as lowering of MPO activity in colon homogenate at 30 to 120 mg/kg administered by oral gavage from day 5 to day 12 measured on day 13; assay type: functional, organism-based
Method in brief: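 Mice given DSS colitis and gavage treatment as above, sacrificed day 13. MPO activity in colon homogenate taken from the rate of optical density change; one unit gives an OD change of 1.0/min at 25 °C. Normalized to colon wet weight, expressed as units/mg tissue. n = 8.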

Mus musculus [8] = experiment: Antiinflammatory activity in DSS-induced C57BL/6 mouse acute colitis model assessed as lowering of IL-17A level administered by oral gavage from day 5 to day 12 measured on day 13; assay type: functional, organism-based
Method in brief: (§3)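 Colon tissue from DSS-colitis mice dosed by gavage (day 13 harvest) homogenized in lysis buffer and spun at 16000g, 4 °C, 15 min. Cytokines in supernatant measured by multiplex bead immunoassay and reported as pg/mL. Protein determined by Bradford with BSA standard. n = 8, mean ± SD.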

Mus musculus [9] = experiment: Antiinflammatory activity in DSS-induced C57BL/6 mouse acute colitis model assessed as lowering of IL-6 level administered by oral gavage from day 5 to day 12 measured on day 13; assay type: functional, organism-based; method in brief: as §3
Mus musculus [10] = experiment: Antiinflammatory activity in DSS-induced C57BL/6 mouse acute colitis model assessed as lowering of IFN-gamma level administered by oral gavage from day 5 to day 12 measured on day 13; assay type: functional, organism-based; method in brief: as §3
Mus musculus [11] = experiment: Antiinflammatory activity in DSS-induced C57BL/6 mouse acute colitis model assessed as lowering of TNF-alpha level administered by oral gavage from day 5 to day 12 measured on day 13; assay type: functional, organism-based; method in brief: as §3
Mus musculus [12] = experiment: Antiinflammatory activity in DSS-induced C57BL/6 mouse acute colitis model assessed as increase of IL-10 level at 30 to 120 mg/kg administered by oral gavage from day 5 to day 12 measured on day 13 relative to DSS-treated control; assay type: functional, organism-based
Mus musculus [13] = experiment: Antiinflammatory activity in DSS-induced C57BL/6 mouse acute colitis model assessed as increase of IL-4 level at 30 to 120 mg/kg administered by oral gavage from day 5 to day 12 measured on day 13 relative to DSS-treated control; assay type: functional, organism-based; method in brief: as §3
Mus musculus [14] = experiment: Antiinflammatory activity in DSS-induced C57BL/6 mouse acute colitis model assessed as lowering of NO production at 30 to 120 mg/kg administered by oral gavage from day 5 to day 12 measured on day 13 by Griess assay; assay type: functional, organism-based
Method in brief: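 On day 13 after DSS colitis and gavage dosing, frozen colon weighed and homogenized in 0.5% hexadecyltrimethylammonium bromide (100 mg tissue/mL). Spun at 16000g, 4 °C, 15 min. Supernatant nitrite measured with Griess reagent. n = 8, mean ± SD.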

Mus musculus [15] = experiment: Downregulation of elevated p-p38 level in colon homogenate of DSS-induced C57BL/6 mouse acute colitis model administered by oral gavage from day 5 to day 12 measured on day 13 by Western blot analysis; assay type: functional, organism-based
Method in brief: (§4)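 Colonic tissue extracts from DSS-colitis mice gavaged through day 12 and sacrificed day 13. Lysed in RIPA buffer (pH 7.4) with phosphatase/protease inhibitors, run on 10% SDS-PAGE and immunoblotted for STAT3, p-STAT3, p38 and p-p38. Blots stripped and reprobed for β-actin as loading control.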

Mus musculus [16] = experiment: Downregulation of elevated p-STAT3 level in colon homogenate of DSS-induced C57BL/6 mouse acute colitis model administered by oral gavage from day 5 to day 12 measured on day 13 by Western blot analysis; assay type: functional, organism-based; method in brief: as §4
[17] = biological target: Signal transducer and activator of transcription 3 (Mus musculus) (UniProt P42227); experiment: Inhibition of LPS-induced STAT3 phosphorylation in mouse RAW264.7 cells at 20 ug/ml after 12 hrs by Western blot analysis; assay type: cell-based
Method in brief: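 RAW264.7 cells given LPS 1 μg/mL with or without Pd-Ib 20 μg/mL for 0–24 h, then harvested and lysed. p-STAT3 and β-actin detected by Western blot.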

[18] = biological target: Signal transducer and activator of transcription 3 (Mus musculus) (UniProt P42227); experiment: Inhibition of LPS-induced STAT3 phosphorylation in mouse RAW264.7 cells at 40 ug/ml after 24 hrs by Western blot analysis; assay type: cell-based
Method in brief: (§5)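 RAW264.7 macrophages (DMEM, 10% FBS, 37 °C, 5% CO2) treated with LPS 1 μg/mL alone or with Pd-Ib 5, 10, 20 or 40 μg/mL for 24 h. Lysates in RIPA buffer, 10% SDS-PAGE, immunoblotted for phospho and total STAT3, JNK, ERK and p38; β-actin loading control.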

RAW264.7 [19] = experiment: Inhibition of LPS-induced IL-6 production in mouse RAW264.7 cells at 5 to 20 ug/ml after 24 hrs by ELISA; assay type: functional, cell-based
Method in brief: (§6)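 RAW264.7 cells incubated 24 h with Pd-Ib (0, 5, 10, 20, 40 μg/mL), with or without LPS 1 μg/mL. IL-6 in the culture supernatant quantified by ELISA.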

[20] = biological target: MAP kinase p38 (Mus musculus) (UniProt P47811+O08911+Q9WUI1+Q9Z1B7); experiment: Inhibition of LPS-induced p38 phosphorylation in mouse RAW264.7 cells at 5 to 40 ug/ml after 24 hrs by Western blot analysis; assay type: cell-based; method in brief: as §5
RAW264.7 [21] = experiment: Inhibition of LPS-induced JNK phosphorylation in mouse RAW264.7 cells at 5 to 40 ug/ml after 24 hrs by Western blot analysis; assay type: cell-based; method in brief: as §5
RAW264.7 [22] = experiment: Inhibition of LPS-induced ERK phosphorylation in mouse RAW264.7 cells at 5 to 40 ug/ml after 24 hrs by Western blot analysis; assay type: cell-based; method in brief: as §5
RAW264.7 [23] = experiment: Inhibition of LPS-induced IL-6 production in mouse RAW264.7 cells at 40 ug/ml after 24 hrs by ELISA; assay type: functional, cell-based; method in brief: as §6
Mus musculus [24] = experiment: Antiinflammatory activity in DSS-induced C57BL/6 mouse acute colitis model assessed as lowering of disease activity index at 300 mg/kg administered by oral gavage from day 5 to day 12 measured on day 13 relative to DSS-treated control; assay type: functional, organism-based; method in brief: as §1
Mus musculus [25] = experiment: Antiinflammatory activity in DSS-induced C57BL/6 mouse acute colitis model assessed as protection against mucosal injury at 300 mg/kg administered by oral gavage from day 5 to day 12 measured on day 13 by hematoxylin/eosin staining-based microscopic analysis; assay type: functional, organism-based; method in brief: as §2
Mus musculus [26] = experiment: Antiinflammatory activity in DSS-induced C57BL/6 mouse acute colitis model assessed as lowering of IL-17A level at 300 mg/kg administered by oral gavage from day 5 to day 12 measured on day 13; assay type: functional, organism-based; method in brief: as §3
Mus musculus [27] = experiment: Antiinflammatory activity in DSS-induced C57BL/6 mouse acute colitis model assessed as lowering of IL-6 level at 300 mg/kg administered by oral gavage from day 5 to day 12 measured on day 13; assay type: functional, organism-based; method in brief: as §3

Chain of Signal transducer and activator of transcription 3 (Mus musculus) (P42227 whole entry): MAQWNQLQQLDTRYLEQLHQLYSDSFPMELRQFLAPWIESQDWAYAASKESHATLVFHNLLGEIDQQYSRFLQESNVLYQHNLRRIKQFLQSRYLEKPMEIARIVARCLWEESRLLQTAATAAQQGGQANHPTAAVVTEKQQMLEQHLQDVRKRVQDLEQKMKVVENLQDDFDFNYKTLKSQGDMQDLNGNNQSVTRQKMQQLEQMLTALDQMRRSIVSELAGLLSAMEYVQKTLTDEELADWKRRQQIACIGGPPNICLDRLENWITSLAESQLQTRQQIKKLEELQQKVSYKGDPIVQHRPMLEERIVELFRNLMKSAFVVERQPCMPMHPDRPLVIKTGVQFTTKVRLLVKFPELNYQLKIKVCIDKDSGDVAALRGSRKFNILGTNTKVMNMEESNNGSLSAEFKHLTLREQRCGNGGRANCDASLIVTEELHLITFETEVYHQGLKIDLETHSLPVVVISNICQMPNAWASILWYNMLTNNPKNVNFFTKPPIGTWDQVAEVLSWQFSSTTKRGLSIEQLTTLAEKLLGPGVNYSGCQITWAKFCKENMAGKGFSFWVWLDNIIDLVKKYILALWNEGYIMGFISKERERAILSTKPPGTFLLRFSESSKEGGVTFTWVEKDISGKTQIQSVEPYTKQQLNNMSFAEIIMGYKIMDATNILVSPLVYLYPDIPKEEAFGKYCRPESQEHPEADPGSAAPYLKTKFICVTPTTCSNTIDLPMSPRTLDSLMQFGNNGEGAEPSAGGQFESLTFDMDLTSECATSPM

## C/C=C(/C)C(=O)O[C@H]1C(=O)c2c(ccc3ccc(=O)oc23)OC1(C)C
Mus musculus [1]
  Activity: Active
Mus musculus [2]
  Activity: inactive
Mus musculus [3]
  Activity: Active
Mus musculus [4]
  Activity: Active
Mus musculus [5]
  Activity: Active
Mus musculus [6]
  Activity: Active
Mus musculus [7]
  Activity: Active
Mus musculus [8]
  Activity: Dose-dependent effect
Mus musculus [9]
  Activity: Dose-dependent effect
Mus musculus [10]
  Activity: Dose-dependent effect
Mus musculus [11]
  Activity: Dose-dependent effect
Mus musculus [12]
  Activity: inactive
Mus musculus [13]
  Activity: Active
Mus musculus [14]
  Activity: Active
Mus musculus [15]
  Activity: Dose-dependent effect
Mus musculus [16]
  Activity: Dose-dependent effect
[17]
  inhibition: Active
[18]
  inhibition: Active
RAW264.7 [19]
  inhibition: Active
[20]
  inhibition: Active
RAW264.7 [21]
  inhibition: Active
RAW264.7 [22]
  inhibition: inactive
RAW264.7 [23]
  inhibition: inactive

## O=C(O)c1cc(/N=N/c2ccc(S(=O)(=O)Nc3ccccn3)cc2)ccc1O
Mus musculus [24]
  Activity: Active
Mus musculus [25]
  Activity: Active
Mus musculus [26]
  Activity: Active
Mus musculus [27]
  Activity: Active
